ARFGAP1 inhibitor – inhibitors of rat ARFGAP1; 360,000 compounds, 0.26% hits; inhibition, % at 16.5 µM; Q62848; Arfgap1-stimulated ARF1 GTP hydrolysis, GDP FP detection;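 active = inhibition above a per-plate limit, mean inhibition of low control wells plus 3 SD, cut at about 25% in these data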;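 also: 0% = DMSO wells with enzyme and 100% = wells lacking Arfgap1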
Target sequence (Q62848 1-136 limits assumed): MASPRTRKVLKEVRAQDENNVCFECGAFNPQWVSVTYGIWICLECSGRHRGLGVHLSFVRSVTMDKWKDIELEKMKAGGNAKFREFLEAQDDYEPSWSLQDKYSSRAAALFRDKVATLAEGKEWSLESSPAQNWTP
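system = rat Arfgap1 catalytic domain, aa 1-136 | technique = FP, GDP Alexa 633 tracer displaced from anti-GDP antibody, 620/688 nm | compound = one concentration, 16.5 µM, DMSO 1.26% | medium = HEPES-based buffer, pH 7.5 | timing = compound-enzyme preincubation 20 min, reaction 120 min, detection 60 min, 25 °C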
TCR CD3 inh – inhibitors of human TCR-CD3 interaction; TAMRA-labeled TCR probe fluorescence, biochemical; inhibition, % at 9.4 µM; 360,000 compounds, 0.37% hits; in the data active = inhibition above about 19%;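 also: recombinant mutant TCR 2C K166C tagged with TAMRA read by polarization; 0% = receptor in buffer alone and 100% = receptor with positive control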
LEDGF integ inh – blocks HIV-1 LEDGF/p75-dependent DNA integration | TR-FRET IN-LEDGF/p75 DNA integration, Eu/Cy5 | inhibition, % at 3.7 µM | 370,000 compounds, 0.64% hits;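 active = inhibition above the screen-wide mean plus 3 SD, cut at about 13% in these data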;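 also: signal is the Cy5 over europium emission ratio at 671 and 618 nm; 0% = plate median of compound wells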
MBD2 inh – MBD2-methylated oligo binding inhibition. AID 686964. 370,000 compounds, 0.31% hits. TR-FRET, MBD2 binding to methylated oligonucleotide. inhibition, % at 4.4 µM; in the data active = inhibition above about 13%
ASAP1 inh – blocks human ASAP1-stimulated Arf1 GTP hydrolysis | GDP FP detection | inhibition, % at 16.5 µM | 360,000 compounds, 0.19% hits; in the data active = inhibition above about 25%;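 also: 0% = vehicle with enzyme and substrate and 100% = no enzyme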
Target sequence (Q9ULH1 325-724 limits assumed): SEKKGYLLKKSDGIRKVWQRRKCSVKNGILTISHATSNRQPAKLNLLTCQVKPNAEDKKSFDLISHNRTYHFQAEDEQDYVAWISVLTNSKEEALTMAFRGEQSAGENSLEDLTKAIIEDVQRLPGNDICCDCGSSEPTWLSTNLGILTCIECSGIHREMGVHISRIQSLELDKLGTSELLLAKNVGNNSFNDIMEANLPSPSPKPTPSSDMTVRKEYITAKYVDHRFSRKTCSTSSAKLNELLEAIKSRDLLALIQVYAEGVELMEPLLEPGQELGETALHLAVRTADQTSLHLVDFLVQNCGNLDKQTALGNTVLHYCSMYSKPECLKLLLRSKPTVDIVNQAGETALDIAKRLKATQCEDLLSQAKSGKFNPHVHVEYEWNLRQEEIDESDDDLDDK
UHRF1 binding – UHRF1 methyl-DNA binding inhibition; Q96T88; UHRF1 binding to methylated oligo, TR-FRET; inhibition, % at 4.4 µM; 370,000 compounds, 0.75% hits; in the data active = inhibition above about 21%;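 also: UHRF1 SRA domain binding a hemimethylated CpG hairpin DNA probe; 0% = median of test compound wells and 100% = reference inhibitor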
ARFGAP1 inh conf – rat ARFGAP1 inhibition, confirmed | AID 651608 | ARFGAP1-stimulated ARF1 GTP hydrolysis, GDP tracer FP | shares compounds with ARFGAP1 inhibitor | inhibition, % at 16.5 µM | 890 compounds, 30% hits;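 active = average inhibition over triplicates above the hit cutoff set in the earlier primary screen, cut at about 25% in these data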;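 also: 0% = Arfgap1 plus ARF1-GTP with DMSO and 100% = wells lacking Arfgap1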
* = called active by the depositor. Rows were chosen to be rich in hits. Some 2% of all compounds tested hit in one or more screens of this group.

Screening C[C@@H]1C(=O)N2N=Cc3ccccc3[C@H]2N2N=Cc3ccccc3[C@@H]12 returned LEDGF integ inh -1, MBD2 inh -6 and UHRF1 binding -2.
Cc1ccc[n+](C(C)C(=O)c2ccc(Cl)cc2)c1 (configuration not stated) was read as ARFGAP1 inhibitor 45*, TCR CD3 inh -7, LEDGF integ inh 0, MBD2 inh 2, ASAP1 inh 6, UHRF1 binding 0 and ARFGAP1 inh conf -2.
For CSCCC1NC(=O)N(CC(=O)Nc2c(Cl)cc(Cl)cc2Cl)C1=O (configuration not stated) the results were ARFGAP1 inhibitor 0, TCR CD3 inh 3, LEDGF integ inh 0, MBD2 inh 0, ASAP1 inh -3 and UHRF1 binding 3.
Screening COc1cc(/C=N/Nc2ncnc3sc4c(c23)CCC4)ccc1O returned ARFGAP1 inhibitor 26*, TCR CD3 inh 0, LEDGF integ inh -7, MBD2 inh 1, ASAP1 inh 19, UHRF1 binding -3 and ARFGAP1 inh conf 11.
Screening O=C(N/N=C/c1cc2c(cc1Cl)OCO2)c1ccncc1 returned ARFGAP1 inhibitor 2, TCR CD3 inh 5, LEDGF integ inh -1, MBD2 inh 3, ASAP1 inh 2 and UHRF1 binding 0.
Screening Cc1c(Cl)sn(-c2ccc(Cl)cc2)c1=O returned ARFGAP1 inhibitor 30*, TCR CD3 inh -4, LEDGF integ inh 1, MBD2 inh -4, ASAP1 inh 9, UHRF1 binding 1 and ARFGAP1 inh conf 8.
`COc1ccc2oc(C(=O)OCC(=O)N3C(C)CCCC3C)c(C)c2c1` (configuration not stated) gave ARFGAP1 inhibitor -2, TCR CD3 inh 9, LEDGF integ inh 2, MBD2 inh 3, ASAP1 inh 8 and UHRF1 binding 0.
For COc1ccc([C@H]2OC(=O)C[C@@H]2C(=O)N2CCN(c3ccccc3Cl)CC2)cc1OC the results were LEDGF integ inh 0, MBD2 inh 0 and UHRF1 binding -1.
Screening O=C(O)c1ccc2c(c1)C1C=CCC1C(c1ccncc1)N2 (configuration not stated) returned ARFGAP1 inhibitor -5, TCR CD3 inh -2, LEDGF integ inh 2, MBD2 inh -1, ASAP1 inh 6 and UHRF1 binding 3.
For CN(CC(=O)NCC1CCCO1)S(=O)(=O)c1ccc2ccccc2c1 (configuration not stated) the results were ARFGAP1 inhibitor 32*, TCR CD3 inh -4, LEDGF integ inh -4, MBD2 inh 1, ASAP1 inh 3, UHRF1 binding 0 and ARFGAP1 inh conf 1.
Screening CCCCC(=O)N/N=C/c1ccc(-c2ccc([N+](=O)[O-])cc2)o1 returned ARFGAP1 inhibitor 3, TCR CD3 inh 1, LEDGF integ inh 6, MBD2 inh 1, ASAP1 inh 0 and UHRF1 binding -2.
For CCCOc1ccc(/C=N/NC(=O)c2ccc(Cn3cc([N+](=O)[O-])cn3)o2)cc1 the results were ARFGAP1 inhibitor 26*, TCR CD3 inh -1, LEDGF integ inh -1, MBD2 inh -4, ASAP1 inh 23, UHRF1 binding -4 and ARFGAP1 inh conf 33*.
CN1C(=O)c2ccc(NC(=O)c3c(C(=O)O)cccc3[N+](=O)[O-])cc2C1=O was read as ARFGAP1 inhibitor 26*, TCR CD3 inh 6, LEDGF integ inh -9, MBD2 inh -3, ASAP1 inh 3, UHRF1 binding 0 and ARFGAP1 inh conf 4.
Screening COc1ccc(/C(C)=N/NC(=O)c2sccc2-n2cccc2)cc1 returned ARFGAP1 inhibitor 29*, TCR CD3 inh -5, LEDGF integ inh 0, MBD2 inh 0, ASAP1 inh 7, UHRF1 binding 5 and ARFGAP1 inh conf 11.
Screening COc1ccc(CNC(=O)CCS(=O)(=O)c2ccc3c(c2)NC(=O)CS3)cc1 returned ARFGAP1 inhibitor 25*, TCR CD3 inh -5, LEDGF integ inh -2, MBD2 inh 4, ASAP1 inh 1, UHRF1 binding 8 and ARFGAP1 inh conf -3.
For COc1ccccc1/C=C1\SC(=S)N(CCC(=O)Nc2ccc(C(=O)O)c(O)c2)C1=O the results were ARFGAP1 inhibitor 17, TCR CD3 inh 5, LEDGF integ inh 4, MBD2 inh 2, ASAP1 inh 6 and UHRF1 binding -1.
`NS(=O)(=O)c1ccc(CCNC(=O)CNS(=O)(=O)c2cccc(Br)c2)cc1` gave ARFGAP1 inhibitor 28*, TCR CD3 inh 7, LEDGF integ inh 1, MBD2 inh 0, ASAP1 inh 3, UHRF1 binding 0 and ARFGAP1 inh conf -2.
CC(C)CN(C(=O)CSc1nnc(-c2cccs2)n1C1CC1)C1CCS(=O)(=O)C1 (configuration not stated) was read as ARFGAP1 inhibitor 27*, TCR CD3 inh 1, LEDGF integ inh 1, MBD2 inh -1, ASAP1 inh 8, UHRF1 binding 2 and ARFGAP1 inh conf -5.
For Cc1c(-c2nc(N)nc(Nc3ccc(F)cc3)n2)oc2ccccc12 the results were ARFGAP1 inhibitor 33*, TCR CD3 inh -3, LEDGF integ inh 3, MBD2 inh 6, ASAP1 inh 22, UHRF1 binding 1 and ARFGAP1 inh conf 2.
Screening CCOC(=O)N(C)[C@H]1C[C@H]2c3[nH]c4ccccc4c3CCN2C(=O)[C@H]1[C@H](C)O returned ARFGAP1 inhibitor 4, TCR CD3 inh -4, LEDGF integ inh 1, MBD2 inh 5, ASAP1 inh 5 and UHRF1 binding 1.
For Cc1ccccc1OCC(=O)N(Cc1cccs1)C1CCS(=O)(=O)C1 (configuration not stated) the results were ARFGAP1 inhibitor 25*, TCR CD3 inh 4, LEDGF integ inh -3, MBD2 inh 2, ASAP1 inh 10, UHRF1 binding -1 and ARFGAP1 inh conf -1.
For CCC(CC)C(=O)Nc1cc(OC)c(OC)cc1C(=O)O the results were ARFGAP1 inhibitor 0, TCR CD3 inh 5, LEDGF integ inh -1, MBD2 inh -6, ASAP1 inh -4 and UHRF1 binding -3.
For CO/N=C/c1cccn1-c1nccc(OC)c1C#N the results were ARFGAP1 inhibitor 31*, TCR CD3 inh 4, LEDGF integ inh 1, MBD2 inh 3, ASAP1 inh -1, UHRF1 binding 0 and ARFGAP1 inh conf 4.
Screening C=CCN(CC=C)C(=S)NC(=O)c1ccc(OC)cc1 returned ARFGAP1 inhibitor -1, TCR CD3 inh -4, LEDGF integ inh -1, MBD2 inh 0, ASAP1 inh -6 and UHRF1 binding -2.

Screening data deposited in PubChem by The Scripps Research Institute Molecular Screening Center.
